# Laboratory results published in ChEMBL document CHEMBL4049426, “Identification of the Clinical Candidate (R)-(1-(4-Fluorophenyl)-6-((1-methyl-1H-pyrazol-4-yl)sulfonyl)-4,4a,5,6,7,8-hexahydro-1H-pyrazolo[3,4-g]isoquinolin-4a-yl)(4-(trifluoromethyl)pyridin-2-yl)methanone (CORT125134): A Selective Glucocorticoid Receptor (GR) Antagonist” (J Med Chem, 2017).
# pKi: −log10 of the molar value. The source made the active and inactive calls. The rule behind the calls is not given here.
# What was measured:
# Rattus norvegicus [1] = test: In vivo antagonist activity at glucocorticoid receptor in Sprague-Dawley rat cortisone model of exogenous Cushing's syndrome assessed as inhibition of plasma insulin levels at 30 mg/kg, po bid via gavage for 6 days pretreated for 12 hrs followed by cortisone 21-acetate treatment measured 24 hrs after last cortisone 21-acetate treatment; format: functional, organism-based
# Procedure, shortened: (§1)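 Male Sprague Dawley rats (200-250g), 3-day vehicle baseline, groups of eight. Compound as suspension in DMSO:Tween 80:0.5% HPMC 10:0.1:89.9, oral gavage twice daily for 6 days; cortisone 21-acetate 30mg/kg s.c. daily in 1% methylcellulose. Tail-vein blood 24 h after last cortisone (12 h after last compound); glucose by clinical reagent, insulin by ultrasensitive rat ELISA.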
# Rattus norvegicus [2] = test: In vivo antagonist activity at glucocorticoid receptor in Sprague-Dawley rat assessed as reduction in cortisone-induced plasma glucose levels at 30 mg/kg, po bid via gavage for 6 days pretreated for 12 hrs followed by cortisone 21-acetate treatment measured 24 hrs after last cortisone 21-acetate treatment; format: functional, organism-based; procedure, shortened: as §1
# Glucocorticoid receptor [3] = molecular target: T1, Glucocorticoid receptor (Homo sapiens, UniProt P04150); test: Antagonist activity at glucocorticoid receptor in human HepG2 cells assessed as inhibition of dexamethasone-induced tyrosine amino transferase activity preincubated for 30 mins followed by dexamethasone addition measured after 20 hrs; format: cell-based
# T1 sequence (P04150 whole entry): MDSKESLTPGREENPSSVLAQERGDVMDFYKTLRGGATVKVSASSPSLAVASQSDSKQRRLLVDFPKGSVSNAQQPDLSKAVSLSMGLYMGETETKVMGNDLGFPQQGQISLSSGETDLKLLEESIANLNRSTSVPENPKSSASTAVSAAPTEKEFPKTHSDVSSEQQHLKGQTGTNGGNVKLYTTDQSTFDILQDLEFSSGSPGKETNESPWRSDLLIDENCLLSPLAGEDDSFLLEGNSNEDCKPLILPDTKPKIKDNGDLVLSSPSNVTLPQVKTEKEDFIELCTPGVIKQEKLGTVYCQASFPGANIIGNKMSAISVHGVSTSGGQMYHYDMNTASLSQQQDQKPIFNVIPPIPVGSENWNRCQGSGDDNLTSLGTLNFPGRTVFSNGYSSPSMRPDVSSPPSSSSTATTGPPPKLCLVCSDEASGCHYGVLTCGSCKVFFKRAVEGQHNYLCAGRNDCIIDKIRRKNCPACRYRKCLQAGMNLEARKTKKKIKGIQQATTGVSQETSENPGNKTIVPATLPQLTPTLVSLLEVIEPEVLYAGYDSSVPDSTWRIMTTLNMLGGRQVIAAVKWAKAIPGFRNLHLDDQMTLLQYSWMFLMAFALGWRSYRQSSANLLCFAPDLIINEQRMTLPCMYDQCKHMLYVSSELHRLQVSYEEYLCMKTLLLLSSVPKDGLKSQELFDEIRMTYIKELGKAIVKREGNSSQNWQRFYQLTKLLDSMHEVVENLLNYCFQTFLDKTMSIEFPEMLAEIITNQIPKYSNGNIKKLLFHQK
# Glucocorticoid receptor [4] = molecular target: T1, Glucocorticoid receptor; test: Displacement of fluormone GS Red from human glucocorticoid receptor after 4 hrs by fluorescence polarization assay
# [5] = AUC in Sprague-Dawley CD-1 rat plasma at 3 mg/kg, po administered as cassette dose via gavage measured up to 24 hrs by LC/MS analysis; format: ADME, organism-based; parameters: time < 24 hr, dose 3 mg/kg, route oral
# Procedure, shortened: (§2)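 Three male Sprague Dawley CD-1 rats (220-250g) with jugular vein catheters; three test compounds plus a reference dosed together by oral gavage, 3mg/kg each, in DMSO:0.5% methylcellulose 10:90 (0.6mg/mL per compound), 5mL/kg. Plasma sampled pre-dose and at 0.25, 0.5, 1, 2, 4, 6, 8, 24 h; LC/MS.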
# [6] = Cmax in Sprague-Dawley CD-1 rat plasma at 3 mg/kg, po administered as cassette dose via gavage measured up to 24 hrs by LC/MS analysis; format: ADME, organism-based; parameters: dose 3 mg/kg, route oral; procedure, shortened: as §2
# [7] = Oral bioavailability in Sprague-Dawley CD-1 rat plasma at 5 mg/kg administered through gavage measured up to 24 hrs by LC/MS analysis; format: ADME, organism-based
# Procedure, shortened: (§3)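 Jugular-catheterized male Sprague Dawley CD-1 rats (220-250g). Oral arm: five rats, 5mg/kg gavage, 1mg/mL in DMSO:0.5% methylcellulose 10:90, 5mL/kg, sampled pre-dose and 0.25-24 h. i.v. arm: three rats, 1mg/kg, 0.5mg/mL in DMSO:PEG400:propylene glycol 10:45:45, sampled pre-dose and 0.08-24 h. Plasma by LC/MS.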
# [8] = AUC in Sprague-Dawley CD-1 rat plasma at 5 mg/kg, po administered through gavage measured up to 24 hrs by LC/MS analysis; format: ADME, organism-based; parameters: dose 5 mg/kg, time < 24 hr, route oral; procedure, shortened: as §3
# [9] = Cmax in Sprague-Dawley CD-1 rat plasma at 5 mg/kg, po administered through gavage measured up to 24 hrs by LC/MS analysis; format: ADME, organism-based; parameters: dose 5 mg/kg, route oral; procedure, shortened: as §3
# [10] = Oral bioavailability in monkey plasma at 20 mg/kg measured up to 24 hrs by LC/MS analysis; format: ADME, organism-based, Macaca mulatta; conditions: rhesus monkey
# Procedure, shortened: (§4)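 Monkey i.v./p.o. study: oral 20mg/kg in 10% DMSO, 0.1% Tween 80, 0.5% hydroxypropylmethylcellulose in water; i.v. dose 1mg/kg.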
# [11] = Cmax in monkey plasma at 20 mg/kg, po measured up to 24 hrs by LC/MS analysis; format: ADME, organism-based, Macaca mulatta; parameters: dose 20 mg/kg, route oral; conditions: rhesus monkey; procedure, shortened: as §4
# [12] = AUC in monkey plasma at 20 mg/kg, po measured up to 24 hrs by LC/MS analysis; format: ADME, organism-based, Macaca mulatta; parameters: dose 20 mg/kg, time < 24 hr, route oral; conditions: rhesus monkey; procedure, shortened: as §4
SMILES,pKi (Glucocorticoid receptor [3]),pKi (Glucocorticoid receptor [4]),AUC at 24 h [5] [ng·h/mL],Cmax [6] [ng/mL],also measured
CC#C[C@]1(O)CC[C@H]2[C@@H]3CCC4=CC(=O)CCC4=C3[C@@H](c3ccc(N(C)C)cc3)C[C@@]21C,,,,,inhibition (Rattus norvegicus [1]): Active; inhibition (Rattus norvegicus [2]): Active
O=C(c1nccs1)[C@]12Cc3cnn(-c4ccc(F)cc4)c3C=C1CCN(S(=O)(=O)c1ccc(Cl)c(Cl)c1)C2,7.80,9.23,1220,197,
O=C(c1nccs1)[C@]12Cc3cnn(-c4ccc(F)cc4)c3C=C1CCN(S(=O)(=O)c1cccc(C(F)(F)F)c1)C2,7.77,9.32,446,103,
Cc1ccnc(C(=O)[C@]23Cc4cnn(-c5ccc(F)cc5)c4C=C2CCN(S(=O)(=O)c2ccc(C(F)(F)F)c(F)c2)C3)c1,8.12,9.38,173,48,
Cn1nccc1S(=O)(=O)N1CCC2=Cc3c(cnn3-c3ccc(F)cc3)C[C@]2(C(=O)c2cc(C(F)(F)F)ccn2)C1,7.96,,967,239,bioavailability [7]: 62%; AUC at 24 h [8]: 1560 ng·h/mL; bioavailability [10]: 1%; Cmax [11]: 16 ng/mL; Cmax [9]: 528 ng/mL; AUC at 24 h [12]: 217 ng·h/mL
O=C(c1nccs1)[C@]12Cc3cnn(-c4ccc(F)cc4)c3C=C1CCN(S(=O)(=O)c1ccc(F)c(F)c1)C2,7.43,9.64,,,
Cc1cccc(S(=O)(=O)N2CCC3=Cc4c(cnn4-c4ccc(F)cc4)C[C@]3(C(=O)c3cccc(C)n3)C2)c1,7.85,9.70,,,
Cn1ncc(S(=O)(=O)N2CC[C@H]3Cc4c(cnn4-c4ccc(F)cc4)C[C@]3(C(=O)c3cc(C(F)(F)F)ccn3)C2)n1 [EXICORILANT],7.92,,,,bioavailability [7]: 100%; AUC at 24 h [8]: 9420 ng·h/mL; Cmax [9]: 1260 ng/mL
Cc1ccc(C(=O)[C@]23Cc4cnn(-c5ccc(F)cc5)c4C=C2CCN(S(=O)(=O)c2cccc(C)c2)C3)nc1,8.12,9.85,,,
Cc1csc(C(=O)[C@]23Cc4cnn(-c5ccc(F)cc5)c4C=C2CCN(S(=O)(=O)c2cccc(C(F)(F)F)c2)C3)n1,7.20,9.06,,,
O=C(c1ccccn1)[C@]12Cc3cnn(-c4ccc(F)cc4)c3C=C1CCN(S(=O)(=O)c1cc(F)cc(F)c1)C2,8.04,9.92,143,72,
CCn1nccc1S(=O)(=O)N1CCC2=Cc3c(cnn3-c3ccc(F)cc3)C[C@]2(C(=O)c2cc(C(F)(F)F)ccn2)C1,8.00,,,,bioavailability [7]: 52%; AUC at 24 h [8]: 1530 ng·h/mL; bioavailability [10]: 1.5%; Cmax [11]: 20.8 ng/mL; Cmax [9]: 511 ng/mL; AUC at 24 h [12]: 193 ng·h/mL

# The remaining molecules from weak to strong by pKi (Glucocorticoid receptor [3]), led by results:
pKi (Glucocorticoid receptor [3]),pKi (Glucocorticoid receptor [4]),AUC at 24 h [5] [ng·h/mL],Cmax [6] [ng/mL],SMILES,also measured
8.13,9.49,135,30,Cc1cnc(C(=O)[C@]23Cc4cnn(-c5ccc(F)cc5)c4C=C2CCN(S(=O)(=O)c2ccc(Cl)c(Cl)c2)C3)s1,
8.13,8.89,135,30,Cc1cnc(C(=O)[C@]23Cc4cnn(-c5ccc(F)cc5)c4C=C2CCN(S(=O)(=O)c2ccc(F)c(F)c2)C3)s1,
8.18,,863,291,Cn1ccc(S(=O)(=O)N2CCC3=Cc4c(cnn4-c4ccc(F)cc4)C[C@]3(C(=O)c3cc(C(F)(F)F)ccn3)C2)n1,bioavailability [7]: 68%; AUC at 24 h [8]: 986 ng·h/mL; Cmax [9]: 510 ng/mL
8.24,9.85,421,113,Cc1ccnc(C(=O)[C@]23Cc4cnn(-c5ccc(F)cc5)c4C=C2CCN(S(=O)(=O)c2ccc(F)c(F)c2)C3)c1,
8.29,9.68,,,Cc1ccnc(C(=O)[C@]23Cc4cnn(-c5ccc(F)cc5)c4C=C2CCN(S(=O)(=O)c2cccc(C(F)(F)F)c2)C3)c1,
8.32,9.49,49,20,N#Cc1cccc(S(=O)(=O)N2CCC3=Cc4c(cnn4-c4ccc(F)cc4)C[C@]3(C(=O)c3cc(C(F)(F)F)ccn3)C2)c1,
8.35,9.82,217,70,Cc1ccnc(C(=O)[C@]23Cc4cnn(-c5ccc(F)cc5)c4C=C2CCN(S(=O)(=O)c2cccc(C#N)c2)C3)c1,
8.48,10.10,44,11,Cc1cccc(S(=O)(=O)N2CCC3=Cc4c(cnn4-c4ccc(F)cc4)C[C@]3(C(=O)c3cc(C)ccn3)C2)c1,
8.77,9.72,,,CCc1ccnc(C(=O)[C@]23Cc4cnn(-c5ccc(F)cc5)c4C=C2CCN(S(=O)(=O)c2cccc(C#N)c2)C3)c1,
